Hits are enriched below; roughly 1.5% of the tested compounds scored in any of these assays.
APJ antag = APJ receptor antagonism. AID 2521. inhibition, % at 20 µM. P35414. actives 0.32% (n = 330,000). CHO-K1 APJ beta-arrestin complementation, luminescence;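 active = inhibition above about 40% at 20 µM, limit read from the data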;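 note: cells challenged with 10 nM apelin-13 agonist together with compound; plate controls were apelin-13 plus DMSO wells for no effect and DMSO wells lacking apelin-13 for full effect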
APJ ag = APJ receptor agonism; P35414; actives 0.11% (n = 330,000); activation, % at 20 µM; CHO-K1 APJ PathHunter beta-arrestin, luminescence; 0% DMSO wells, 100% apelin;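 active = activation more than six SD over the plate average, tested at 20 µM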;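 note: 0% = DMSO alone and 100% = apelin-13 at 10 nM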
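Incubation: overnight seeding, 90 min compound at 25 °C, 1 h detection; test system: PathHunter CHO-K1 APJ (AGTRL-1) beta-arrestin reporter cells; amount: 1000 cells/well; doses: one dose, 20 µM compound, 1% DMSO; measured by: beta-gal luminescence; measure: agonist-driven arrestin binding to APJ; benchmarks: negative DMSO alone, positive Apelin-13 at 10 nM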
CCR6 antagonist = antagonists of human CCR6 receptor | P51684 | CHO-K1 CCR6 PathHunter beta-arrestin, luminescence, CCL20-stimulated | inhibition, % at 20 µM | actives 0.49% (n = 340,000) | AID 493098;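 active = compounds whose inhibition of the agonist-driven luminescence signal at 20 µM reaches about 50%, limit read from the data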;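 note: cells stimulated with CCL20 at 14 nM final; plate controls were DMSO with CCL20 for no effect and DMSO without agonist for full effect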
Target sequence (P51684 whole entry, looked up): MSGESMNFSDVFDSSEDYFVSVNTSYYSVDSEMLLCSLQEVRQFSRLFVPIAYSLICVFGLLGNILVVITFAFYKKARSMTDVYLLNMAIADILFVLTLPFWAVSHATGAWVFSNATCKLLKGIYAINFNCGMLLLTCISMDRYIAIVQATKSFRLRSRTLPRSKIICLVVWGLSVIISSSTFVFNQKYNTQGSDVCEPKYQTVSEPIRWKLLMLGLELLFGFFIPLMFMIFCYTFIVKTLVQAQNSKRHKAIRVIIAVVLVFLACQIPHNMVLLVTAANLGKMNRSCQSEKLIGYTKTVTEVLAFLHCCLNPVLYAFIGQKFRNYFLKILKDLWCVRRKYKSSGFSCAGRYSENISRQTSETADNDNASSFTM
EBI2 block = EBI2 (human) antagonism; P32249; EBI2 beta-arrestin recruitment, luminescence, 7a,25-OHC stimulated; inhibition, % at 5 µM; actives 0.81% (n = 360,000); in the data active = inhibition above about 38%;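 note: enzyme fragment complementation signal reports receptor beta-arrestin coupling in cells; 0% = agonist plus DMSO wells and 100% = wells without agonist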
CXCR6 inh = CXCR6 (human) receptor inhibition. CHO-K1 PathHunter CXCR6 beta-arrestin, luminescence. inhibition, % at 20 µM. actives 0.36% (n = 360,000); in the data active = inhibition above about 34%, passing the limit was not always enough;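 note: antagonist mode with CXCL16 agonist at 10 nM final; 0% = 10 nM CXCL16 with DMSO and 100% = unstimulated wells without agonist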
EBI2 antag conf = EBI2 (human) antagonism, single concentration confirmation; actives 29% (n = 2,400); inhibition, % at 5 µM; shares compounds with EBI2 block; EBI2 beta-arrestin luminescence, 7a,25-OHC antagonism;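 active = inhibition of at least 50%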
EBI2 agonist = counter-screen for EBI2 antagonists: EBI2 agonist activity; AID 652000; EBI2-expressing cells, agonist mode, luminescence, 60 min; 0% vehicle, 100% 7α,25-dihydroxycholesterol control; shares compounds with EBI2 block; activation, % at 5 µM; 2,400 tested, under 10 active;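 active = activation of at least 50%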
bGal counter = inhibits E. coli beta-galactosidase, counter-screen for EBI2 antagonists. shares compounds with EBI2 block. purified beta-galactosidase, luminescent Galacton Star, 15 min. inhibition, % at 5 µM. actives 1% (n = 2,400);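 active = replicate-average signal at least 3 plate SD below neutral wells, shown as high inhibition, flagging enzyme-inhibiting false positives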;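 note: 0% = DMSO wells with enzyme and 100% = wells lacking enzyme; higher means stronger loss of beta-gal luminescence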
The depositor's hits bear a star; nt = no result given.

SMILES	APJ antag	APJ ag	CCR6 antagonist	EBI2 block	CXCR6 inh	EBI2 antag conf	EBI2 agonist	bGal counter
C=CCN1C(=O)NC(=O)/C(=C\c2ccc(-c3ccccc3[N+](=O)[O-])o2)C1=O	-1	-3	21	8	15	nt	nt	nt
CC(=O)Nc1ccc(OC(=O)N(C)c2ccc(C)cc2)cc1	5	-3	3	-10	-9	nt	nt	nt
CCOC(=O)[C@]12Cc3cc(OC)ccc3[C@H]1N(C)C(=O)c1cc(OC)ccc12	nt	nt	nt	9	-4	nt	nt	nt
CN(C(=O)Oc1ccc(C(=O)c2ccc(Cl)cc2)cc1)c1ccccc1	4	1	-8	79*	-2	56*	-1	-11
CCCCn1c(N)c(C(=O)OCC2CCCO2)c2nc3ccccc3nc21 (centres undefined)	19	-5	11	2	2	nt	nt	nt
CN(C)P1(=O)N(C)CCN1C	nt	nt	nt	-1	1	nt	nt	nt
COc1ccc(OCC(=O)N2CCN(Cc3nc4cc([N+](=O)[O-])ccc4n3C)CC2)cc1	1	1	-15	74*	10	38	-2	-8
CCn1c(O)c(N=Nc2cccc(S(=O)(=O)N3CCOCC3)c2)c(=O)n(CC)c1=S	20	-5	24	12	3	nt	nt	nt
CCOC(=O)c1cncn1C(C)c1ccccc1 (centres undefined)	-8	1	6	48*	-6	36	0	7
COC(=O)C1=C(c2ccc(-c3ccccc3)c(F)c2)C[C@@H]2CC[C@H]1N2C(=O)NCCOc1ccc(OC)cc1	7	-2	12	54*	12	20	-2	-1
Cc1ccc(OCC(=O)N2CCN(C3CCC(c4ccccc4)CC3)CC2)cc1 (centres undefined)	11	-2	3	82*	-2	64*	2	2
COc1ccc(-n2c(/C=C/c3ccc(O)c(OC)c3)nc3ccccc3c2=O)cc1	-17	-2	19	-13	10	nt	nt	nt
O=c1[nH]c2ccccc2n1C1CCN(C(c2ccccc2OC(F)(F)F)c2nnnn2Cc2ccccc2)CC1 (centres undefined)	nt	nt	nt	-23	4	nt	nt	nt
Cc1ccc(OCC(=O)N2CCN(Cc3ccc4c(c3)OCO4)CC2)cc1	-26	-1	-2	88*	-2	61*	0	10
O=C1OCc2cc(N=Nc3c(O)[nH]c(=O)[nH]c3=O)ccc21	25	-2	1	0	-11	nt	nt	nt
CCC(=NCCCN1CCOCC1)c1c(O)n(-c2ccccc2C)c(=O)[nH]c1=O	14	-1	-3	-10	-1	nt	nt	nt
CC(C)NS(=O)(=O)c1ccc(OCC(=O)N2CCN(Cc3ccccc3)CC2)cc1	-3	5	7	5	6	nt	nt	nt
c1cc2c(cc1NC1=NCCO1)CCCC2	nt	nt	10	-19	-8	nt	nt	nt
CCOC(=O)[C@]12Cc3cc(OC)ccc3[C@H]1N(Cc1ccccc1)C(=O)c1cc(F)c(F)cc12	nt	nt	5	40*	17	23	-2	-8
CC(C)[C@H]1C(=O)N2CCC[C@H]2[C@]2(O)O[C@](NC(=O)[C@@H]3C=C4c5cccc6[nH]cc(c56)C[C@H]4N(C)C3)(C(C)C)C(=O)N12	6	16	5	5	-5	nt	nt	nt
CCOC(=O)C1(c2ccccc2)CCN(CCC(=O)Nc2cccc(Br)c2)CC1	10	-2	14	59*	-7	27	0	1
CCOC(=O)c1cncn1[C@@H](C)c1ccccc1	-2	0	7	56*	3	30	-1	2
COc1ccc(N2C(=O)/C(=C/C=C/c3ccccc3[N+](=O)[O-])C(=O)NC2=S)cc1	-1	2	59*	nt	nt	nt	nt	nt
Nc1cc(Cl)cc(C(=O)O)c1Cl	-2	-4	-13	2	-1	nt	nt	nt
COC(=O)C1=C(c2ccc(-c3ccccc3)c(F)c2)C[C@@H]2CC[C@H]1N2C(=O)NCCc1ccccc1	0	0	0	44*	2	20	0	5
SMILES	APJ antag	APJ ag	CCR6 antagonist	EBI2 block	CXCR6 inh	EBI2 antag conf	EBI2 agonist	bGal counter
CCOC(=O)[C@]12Cc3c(cc(OC)c(OC)c3OC)[C@H]1N(C1CCCCC1)C(=O)c1ccccc12	nt	nt	nt	71*	11	-1	6	-11
O=C1NC(=O)C2(Cc3c(nc4ccccn4c3=O)N3CCCCCC32)C(=O)N1Cc1ccccc1 (centres undefined)	-2	0	10	-5	3	nt	nt	nt
COC(=O)C1=C(c2ccc(OCc3ccccc3)cc2)C[C@@H]2CC[C@H]1N2C(=O)NCc1ccc(OC)cc1	nt	nt	nt	24	6	nt	nt	nt
CCOC(=O)[C@]12Cc3cc(C)ccc3[C@H]1N(C1CCCCC1)C(=O)c1ccccc12	nt	nt	nt	60*	16	7	2	-11
CCOC(=O)c1c(-n2c(C)cc(C=C3C(=O)NC(=S)NC3=O)c2C)sc2c1CCCC2	4	8	36	11	27	nt	nt	nt
COC(=O)C1=C(c2cc3ccccc3o2)C[C@@H]2CC[C@H]1N2C(=O)N1CCOCC1	16	-4	0	-12	-7	nt	nt	nt
COC(=O)C1=C(c2ccc(OCc3ccccc3)cc2)C[C@@H]2CC[C@H]1N2C(=O)NCc1cccc(OC)c1	-8	-2	16	57*	15	54*	-1	6

Source: PubChem (Sanford-Burnham Center for Chemical Genomics)
